NR2E3 ag-1 – activates human NR2E3 receptor; AID 602229; inhibition of corepressor binding, % at 3.98 µM; Q9Y5X4; 360,000 compounds, 0.35% hits; CHO-S Gal4-NCOR/VP16-NR2E3 two-hybrid, luciferase;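 active = inhibition above the mean of all tested compounds plus 3 SD, cut at about 70% in these data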;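 also: 0% = DMSO with NR2E3 transfected cells and 100% = cells lacking NR2E3 construct; higher means lower luciferase signal from less NR2E3 corepressor binding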
Target sequence (Q9Y5X4 whole entry, looked up, the tested form may be a part): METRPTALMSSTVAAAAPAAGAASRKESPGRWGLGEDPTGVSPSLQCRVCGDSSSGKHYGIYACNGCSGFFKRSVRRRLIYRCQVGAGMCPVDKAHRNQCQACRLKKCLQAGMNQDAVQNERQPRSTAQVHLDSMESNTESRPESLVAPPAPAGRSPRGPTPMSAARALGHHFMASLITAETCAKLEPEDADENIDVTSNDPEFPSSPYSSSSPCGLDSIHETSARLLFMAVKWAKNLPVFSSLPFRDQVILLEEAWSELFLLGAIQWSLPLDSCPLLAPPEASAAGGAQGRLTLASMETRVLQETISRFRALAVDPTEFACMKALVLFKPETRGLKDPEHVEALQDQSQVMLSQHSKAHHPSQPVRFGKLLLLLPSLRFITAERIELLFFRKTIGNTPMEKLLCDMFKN
GAA850 FXN act – activators of GAA850 frataxin (FXN) promoter; HEK293 lucGAA850 FXN promoter luciferase reporter, 24 h; percent of 10 µM SAHA response; activation, % at 6 µM; 360,000 compounds, 0.56% hits; AID 540364;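 active = activation above the average of all compounds screened plus 3 SD, cutoff fixed separately per campaign, cut at about 7.5% in these data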;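 also: 0% = DMSO wells and 100% = 10 µM SAHA wells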
T cell modulator – T cell immune modulation candidate; 330,000 compounds, 0.068% hits; 2C CD8+ T cell-vesicle binding, flow cytometry; hits give low values; response (vesicle binding), % at 7 µM;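 active = response, share of CD8 T cells binding vesicles, and their 90th percentile fluorescence all below set limits, cut at about 80% in these data, passing the limit was not always enough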;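 also: values below 100% mean blocked vesicle binding to the CD8+ T cells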
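Benchmarks: naked versus QL9-loaded vesicles / Assay system: purified 2C TCR transgenic mouse naive CD8+ T cells / Technique: high-throughput flow cytometry with anti-B7-1 and anti-CD8 staining / Timing: Cell–vesicle co-incubation 1.5 h at 37 °C, staining 20 min on ice / Read-out: percent CD8+ FL2 mean versus row control / Probe or stimulus: QL9-loaded Drosophila micro-vesicles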
Myeloid diff MLP – compounds promoting myeloid differentiation; AID 624256; calls only at 10 µM; 360,000 compounds, 1% hits; ER-HoxA9 myeloid progenitors, lysozyme-GFP differentiation, flow cytometry;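 active = normalized GFP-positive differentiation at or above the plate's own cutoff, the solvent-only control mean plus 3 SD; inconclusive = no clear call, values can overlap the other calls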;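 also: cells exposed to compound for four days before flow analysis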
NR2E3 ag-2 – agonists of human nuclear receptor NR2E3. Q9Y5X4. GST-NR2E3/biotin-RetCOR TR-FRET, 1536-well. inhibition of corepressor binding, % at 4.78 µM. 320,000 compounds, 0.12% hits. AID 2300;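 active = percent inhibition above the cutoff of mean plus 3 SD of all tested compounds, set per screening campaign, cut at about 20% in these data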;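 also: 0% = DMSO wells and 100% = biotin wells as full block of FRET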
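Test system: GST-NR2E3 and biotin-RetCOR proteins | Quantity: 1.35 nM GST-tagged NR2E3 final | Medium: Tris pH 7.5 | Also added: 7 nM biotin-RetCOR | Dosing: Compound at 4.8 µM, single dose | Timing: 5 h at 4 °C | Detection: Time-resolved FRET | Read-out basis: Percent inhibition | Benchmarks: Biotin wells as high control, 0.6% DMSO wells as low control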
NR2E3 ag conf – NR2E3 agonism confirmed in two-hybrid assay; CHO-S mammalian two-hybrid NR2E3-NCOR, luciferase luminescence; shares compounds with NR2E3 ag-1; inhibition, % at 3.98 µM; 2,300 compounds, 51% hits;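 active = average inhibition above a cutoff equal to the mean inhibition of all tested compounds plus one SD, cut at about 70% in these data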;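 also: 0% = DMSO in NR2E3 cells and 100% = DMSO in cells lacking NR2E3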
GAL4-VP16 luc – GAL4-VP16 reporter inhibition in NR2E3 agonist counterscreen. shares compounds with NR2E3 ag-1. CHO-S GAL4-VP16 luciferase reporter, luminescence. inhibition, % at 3.98 µM. 2,300 compounds, 29% hits;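 active = mean inhibition above a cutoff equal to the average over all tested compounds plus one standard deviation, cut at about 70% in these data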;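 also: luciferase from a UAS reporter driven by GAL4-VP16 transactivation; 0% = DMSO with VP16-transfected cells and 100% = DMSO with cells lacking VP16; higher means less reporter light so more repression of VP16 activity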
Active calls of the source: *; i = inactive; ? = inconclusive; · = no result shown; + = active, no number. Compounds with a hit are over-represented: about 2% of the library has one in this group of screens.

SMILES | NR2E3 ag-1 | GAA850 FXN act | T cell modulator | Myeloid diff MLP | NR2E3 ag-2 | NR2E3 ag conf | GAL4-VP16 luc
O=C1NN(c2ccccc2)C(=O)C1=Cc1ccccc1O | -12 | -1 | · | i | · | · | ·
CNc1snc(C)c1C(=O)OCC(=O)c1ccc(OC)c(F)c1 | 53 | 0 | 262 | i | 3 | 57 | 50
Cc1cc(CNC(=O)c2cccc([N+](=O)[O-])c2C)c2ccccc2n1 | 49 | -4 | 277 | i | 3 | 72* | 59
O=C1CNC(=S)N1C(CO)c1ccccc1 (configuration not stated) | -12 | 0 | 674 | i | -3 | · | ·
NC(=O)CC(NC(=O)Cc1ccc(Cl)cc1)c1ccc(NC2CC3CCC2C3)c([N+](=O)[O-])c1 (configuration not stated) | 98* | 2 | 206 | i | 3 | -21 | -7
O=C(NC(=S)Nc1ccc(N2CCOCC2)c(Cl)c1)C(c1ccccc1)c1ccccc1 | -11 | 4 | 258 | i | -3 | · | ·
O=C(Cc1ccc(Cl)cc1)Nc1ccncc1 | 9 | 1 | 453 | i | 4 | · | ·
Cc1ccc2nc(-c3ccc(NS(C)(=O)=O)cc3)cc(-c3ccccc3)c2c1 | 1 | -1 | 346 | i | 0 | · | ·
COc1ccc(NS(=O)(=O)c2ccc3oc4ccccc4c3c2)cn1 | 88* | -1 | 543 | i | 5 | 76* | 63
O=[N+]([O-])c1ccccc1N/N=C/c1cc2ccccc2nc1Cl | -52 | 1 | 336 | i | -1 | · | ·
O=C(c1ccco1)N1CCN(S(=O)(=O)c2ccc(Oc3ccccc3)cc2)CC1 | 49 | 1 | 49 | i | 1 | 48 | 66
O=C(Nc1cccc(Cl)c1)c1ccc(NCCCN2CCOCC2)c([N+](=O)[O-])c1 | -18 | 0 | 159 | i | 2 | · | ·
Clc1ccc2c(c1)-c1[nH]ncc1CS2 | -5 | 3 | 116 | i | -4 | · | ·
Cn1ncc(Cl)c1C(=O)N1CCN(c2ccc(Cl)c(Cl)c2)CC1 | 103* | 2 | 296 | i | 1 | 95* | 86*
COC(=O)C1(C)COP(=O)(Nc2ccc(OC)cc2)OC1 (configuration not stated) | -2 | · | · | i | · | · | ·
CCn1ccnc1CNC(=O)CC1C(=O)NCCN1CC(c1ccccc1)c1ccccc1 (configuration not stated) | -22 | -1 | 307 | i | 3 | · | ·
COc1ccccc1N=Nc1nc(-c2ccccc2)c(-c2ccccc2)[nH]1 | -25 | -2 | 445 | i | 0 | · | ·
COc1cc(C=NNC(=O)c2ccccc2NS(=O)(=O)c2cccs2)cc(OC)c1O | -15 | 1 | 153 | i | · | · | ·
Cn1nc(C(=O)N2CCN(C(c3ccccc3)c3ccccc3)CC2)c2ccccc2c1=O | 4 | 0 | 368 | i | 6 | · | ·
CC1(c2nc3ccccc3[nH]2)CCC(=O)N1C1CC1 (configuration not stated) | 9 | · | · | i | · | · | ·
COCCCNC(=S)N/N=C/c1ccccc1O | 74* | 3 | 396 | i | 3 | -37 | -11
CC(C)(C)C(=O)Nc1ccc(NC(=O)c2ccco2)nc1 | 88* | -13 | 251 | i | 2 | 65 | 40
CSc1ccccc1CNc1nc(NCC2CC2)nc2ccsc12 | 72* | -1 | · | ? | · | 60 | 47
O=C(Nc1ccc(OC(F)(F)F)cc1)Nc1cccc([N+](=O)[O-])c1 | 94* | -12 | 314 | ? | -4 | 99* | 88*
COc1cccc(CN(C)C(=O)c2cccc(S(=O)(=O)N3CCN(c4ccc(F)cc4)CC3)c2)c1OC | 64 | -5 | i | · | 4 | 79* | 69
SMILES | NR2E3 ag-1 | GAA850 FXN act | T cell modulator | Myeloid diff MLP | NR2E3 ag-2 | NR2E3 ag conf | GAL4-VP16 luc
CC(=O)N1c2ccc(S(=O)(=O)NCC3CCC(C(=O)NCc4ccc(C)o4)CC3)cc2CC1C (configuration not stated) | -25 | -1 | 272 | i | -1 | · | ·
CN(C)CCNC(=O)C(=O)Nc1cc2c3c(c1)CCC(=O)N3CCC2 | 6 | -1 | 163 | i | 1 | · | ·
COc1ccc(-c2nc(CC(=O)O)cs2)cc1 | -11 | -1 | 753 | i | -4 | · | ·
CCN(CC)S(=O)(=O)c1ccc(S(=O)(=O)N2CCC(N3CCCCC3)CC2)cc1 | 10 | 0 | 410 | i | 1 | · | ·
Cc1ccc(OCc2cc(C(=O)N3CCC(Oc4cccnc4)CC3)no2)cc1C | 97* | 0 | 258 | i | 1 | 91* | 70
COc1cccc(CC(=O)N2CCC(n3nccc3NC(=O)C3CC3)CC2)c1 | -23 | 0 | 513 | i | · | · | ·
CCCn1c(N2CCC(Cc3ccccc3)CC2)nc2c1c(=O)[nH]c(=O)n2C | 49 | 3 | 241 | i | 3 | 29 | 39
CN1C(=O)[C@H]2[C@@H](c3ccccc3)N[C@]3(CCCN(Cc4ccc(F)cc4)C3=O)[C@H]2C1=O | -17 | 1 | · | i | · | · | ·
COc1ccccc1-c1nnc(Nc2nc3c(OC)cccc3s2)o1 | 74* | -11 | 423 | ? | 18 | 22 | -35
CCc1ccc([C@@H]2CC=C(C(=O)O)[C@H](c3ccc(Cl)cc3)N2S(=O)(=O)c2ccc(C)cc2)cc1 | 76* | 0 | 624 | i | 4 | 56 | 40
Cc1nc2ccc(NC(=O)c3cc(S(=O)(=O)N(C)c4ccccc4)ccc3Cl)cc2s1 | 80* | -5 | 396 | i | 0 | 91* | 80*
Cc1ccc(CNS(=O)(=O)c2ccc(-c3cnc(C4CC4)o3)cc2)cc1 | 70* | -1 | 165 | i | 1 | 55 | 35
COc1ccc(-n2c(C)cc(C(=O)COC(=O)c3ccc(O)cc3O)c2C)cc1 | 59 | 0 | 292 | i | 0 | 89* | 49
O=C(C(=Cc1ccccc1)CN1CCCCC1)c1ccccc1 | 93* | -14 | · | ? | · | 101* | 47
COc1ccccc1-n1nnnc1SCC(=O)Nc1ccc(C)c(N)c1 | -30 | 1 | 192 | i | 2 | · | ·
COc1ccccc1CNC(=O)CCNC(=O)c1ccco1 | 7 | 1 | · | i | · | · | ·
O=C(OCCN1C(=O)c2cccc3c(N4CCOCC4)ccc(c23)C1=O)c1ccccc1Cl | 52 | -3 | 261 | i | 4 | 93* | 92*
CC1=C(C(=O)N(C(C)C)C(C)C)CC(CC(=O)NCc2cccs2)C(=O)N1CCC1=CCCCC1 (configuration not stated) | -2 | · | · | i | · | · | ·
O=C(c1cc(COc2c(F)cccc2F)on1)N1CCC(c2ccncc2)CC1 | 62 | 0 | 137 | i | 2 | 83* | 73*

From PubChem
